Most compounds without a hit are left out; they make up all but 3.5% or so of the library.
RGS4 block – RGS4 inhibitors, primary screen, cell-based, HEK293 M3R inducible RGS4, calcium flux; Regulator of G-protein signaling 4 (Homo sapiens), P49798; Fluo-4 calcium flux; stronger effect = higher value; triggered by carbachol at its EC20; B-score at 10 µM; 310,000 compounds, 0.45% hits;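 active = B-score, a plate-corrected calcium signal, over three deviations above library mean, with baseline fluorescence within five deviations of library mean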;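 note: RGS4 expression induced by doxycycline in cells with stable M3 receptor; B-score is computed from the integrated fluorescence ratio over baseline after carbachol; higher B-score means a larger calcium signal and so more RGS4 inhibition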
Target sequence (P49798 whole entry, looked up): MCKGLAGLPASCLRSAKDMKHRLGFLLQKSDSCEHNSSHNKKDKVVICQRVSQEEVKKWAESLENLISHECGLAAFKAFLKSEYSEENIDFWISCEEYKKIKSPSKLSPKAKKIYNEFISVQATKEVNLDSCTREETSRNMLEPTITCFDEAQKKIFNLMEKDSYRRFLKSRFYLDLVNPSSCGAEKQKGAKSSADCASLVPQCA
MrgX1 PAM – positive allosteric modulators of MrgX1, primary screen, HEK293 cells, Fluo-4 calcium flux | Mas-related G-protein coupled receptor member X1 (Homo sapiens), Q96LB2 | FDSS; stronger effect = higher value | B-score at 10 µM | 310,000 compounds, 0.63% hits;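 active = plate-corrected calcium response at least 3 library SD above typical, normal starting fluorescence, not activating the receptor alone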;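 note: compound read alongside a low EC10 to EC30 dose of BAM8-22 agonist; peak minus trough fluorescence over baseline measured at the second addition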
Target sequence (Q96LB2 whole entry, looked up): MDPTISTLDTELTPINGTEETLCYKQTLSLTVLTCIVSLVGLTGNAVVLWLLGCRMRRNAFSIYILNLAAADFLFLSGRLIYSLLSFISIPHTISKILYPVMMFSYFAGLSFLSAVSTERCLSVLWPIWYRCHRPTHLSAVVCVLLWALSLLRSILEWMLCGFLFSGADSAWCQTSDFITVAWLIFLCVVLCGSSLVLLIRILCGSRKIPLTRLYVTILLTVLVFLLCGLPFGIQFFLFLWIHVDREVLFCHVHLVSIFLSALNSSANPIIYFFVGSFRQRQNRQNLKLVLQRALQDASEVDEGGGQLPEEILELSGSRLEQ
RGS4 act – RGS4 potentiators or activators, primary screen, cell-based, HEK293 M3R inducible RGS4, calcium flux. carbachol calcium flux Fluo4; stronger effect = lower value. B-score at 10 µM. 310,000 compounds, 0.92% hits;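 active = B-score of the integrated calcium signal more than 4 SD below the library mean, with starting fluorescence not abnormally high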;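 note: negative B-score means reduced calcium response which marks RGS4 activation or potentiation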
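Assay system: HEK293 FlpIn-TREx cells, stable M3R, doxycycline-inducible RGS4 / Probe or stimulus: carbachol, ECmax concentration / Times: overnight RGS4 induction, 30 min dye load 37 °C, 20 min compound RT / Signal: kinetic calcium fluorescence imaging with Fluo4-AM dye, 2 µM / Measure: Agonist-evoked peak-minus-minimum fluorescence over baseline, integrated ratio, B score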
MrgX1 antag – antagonists of human MrgX1 receptor, primary screen, HEK293 cells, Fluo-4 calcium flux | Mas-related G-protein coupled receptor member X1 (Homo sapiens), Q96LB2 | BAM8-22 antagonism; stronger effect = lower value | B-score at 10 µM | 310,000 compounds, 1.3% hits | AID 588676, 2011;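 active = calcium-response B-score plate-corrected more than 3 library SD below zero, starting fluorescence within 5 deviations, no agonist response on first addition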;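 note: peak minus trough fluorescence over baseline after final BAM8-22 challenge near maximal dose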
MrgX1 ag – agonists of human MrgX1 receptor, primary screen, HEK293 cells, Fluo-4 calcium flux; Mas-related G-protein coupled receptor member X1 (Homo sapiens), Q96LB2; Fluo-4 calcium fluorescence, agonist mode; stronger effect = higher value; B-score at 10 µM; 310,000 compounds, 0.44% hits; AID 588627, 2011;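 active = calcium response B-score plate-corrected fluorescence ratio at least 3 library SD, with starting fluorescence B-score inside 5 SD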
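System – MrgX1-expressing HEK293 cells · Incubation – cells plated overnight, dye loaded 0.5 h 37 °C, 0.5 h room temperature · Technique – kinetic Fluo-4 NW fluorescence of intracellular calcium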
Starred values were filed as active, the others as inactive; i = inactive; nt = no result shown.

SMILES | RGS4 block | MrgX1 PAM | RGS4 act | MrgX1 antag | MrgX1 ag
CC[C@@]1(c2ccccc2)C(=O)N(C(=O)OC)N1C(=O)OC | i | i | i | -8.6* | i
Cc1ccc(C(=O)c2oc3ccccc3c2NC(=O)c2cc(-c3cc(C)ccc3O)n[nH]2)cc1 | i | i | i | -5.2* | i
Cc1cccc2nc(-c3ccco3)c(Nc3ccc4c(c3)OCCO4)n12 | i | i | i | i | i
CCOc1ccc(C(C)=O)cc1N1C(=O)C2C3C=CC(O3)C2C1=O (configuration not stated) | i | i | i | i | 32*
CCOC(=O)c1c(C)n(-c2ccc(C)cc2)c2c(C(C(C)=O)C(=O)O)c(Br)c(O)c(O)c12 (configuration not stated) | i | i | i | i | i
Cc1ccccc1SCC(=O)Nc1cc(C(F)(F)F)ccc1N1CCOCC1 | i | 11* | i | i | i
O=C(NCCO)C(=O)Nc1cc2c3c(c1)CC(=O)N3CCC2 | i | i | i | i | i
COc1ccc(OC)c(C2C(C#N)=C(N)Oc3cc(N)ccc32)c1 (configuration not stated) | i | i | i | i | i
CC1Cc2ccccc2N1C(=O)c1ccc(N2CCCC2)c([N+](=O)[O-])c1 (configuration not stated) | i | i | i | i | i
C/C(CC(C)(C)C1CCCCC1)=N\NC(N)=S | i | i | i | -8.7* | i
O=C(/C=C/c1cccc(Br)c1)c1ccc2c(c1)OCO2 | i | 8.3* | i | i | i
COc1ccc(Nc2nnc(SC(C(=O)Nc3ccc(OC)c(Cl)c3)c3ccccc3)s2)cc1 (configuration not stated) | i | 16* | i | i | i
O=C(O)c1ccc(N2C(=O)CC(SC(=Nc3ccccc3)Nc3ccccc3)C2=O)cc1 (configuration not stated) | i | i | i | i | i
C/C(=N\NC(=O)c1cccc([N+](=O)[O-])c1)c1cccs1 | i | 13* | i | i | i
CCOc1ccccc1N1CCN(C(=O)c2cc3c(C)cc(C)cc3[nH]2)CC1 | i | i | i | i | i
CCOc1ccc(S(=O)(=O)NC(Cc2cnc[nH]2)C(=O)O)cc1 (configuration not stated) | i | i | i | -4.9* | i
CC(=O)Nc1ccc(OCCOc2ccc(/C=C3/C(=N)N4C=CSC4=NC3=O)cc2)cc1 | i | i | i | i | 30*
CC1C(=NO)C(C)C(c2ccccc2)NC1c1ccccc1 (configuration not stated) | i | i | i | i | i
O=S(=O)(c1ccc(F)cc1)n1ccc(-c2cccc(OCc3ccc(Cl)cc3Cl)c2)n1 | i | i | i | -8.1* | i
N#CCCN(Cc1ccccc1)C(=O)Nc1ccccc1 | i | i | i | i | i
CCc1c(C)c(C#N)c2nc3ccccc3n2c1NCCOC | i | i | i | i | i
CCn1ccnc1CN1CCc2c([nH]c3ccccc23)C1C1CCCCC1 (configuration not stated) | i | i | -7.6* | i | i
COc1ccc(C(=O)NCC(=O)N/N=C(\C)Cc2ccccc2)cc1 | i | 7* | i | i | i
COc1ccc(Br)cc1CNC(=O)C1CCN(c2nnc(N3CCCC3=O)s2)CC1 | i | i | i | i | i
Cc1ccc(NC(=O)COC(=O)/C=C/c2c(C)nn(-c3ccc(F)cc3)c2Cl)cc1F | i | i | i | -5.4* | i
SMILES | RGS4 block | MrgX1 PAM | RGS4 act | MrgX1 antag | MrgX1 ag
Nc1nnnn1/N=C/C=C/c1ccccc1 | i | i | i | i | i
CC1CCN(C(=O)c2ccc3c(c2NCCO)C(=O)c2ccccc2C3=O)CC1 | i | 9.9* | i | i | i
CCOC(=O)N1CCN(Cc2nc3cc(NC(=O)CC)ccc3n2C)CC1 | i | i | i | i | i
O=C(c1nn(Cc2ccccc2)c(=O)c2ccccc12)N1CCN(c2ccccn2)CC1 | i | i | i | i | i
CCOC(=O)C1=C(CSc2nc3c(cc2C#N)CCC3)OC(N)=C(C#N)C1c1ccccc1 (configuration not stated) | i | i | i | i | i
Cc1ccc(/C=C2\C(=N)N3N=C(CC(=O)N4CCCCC4)SC3=NC2=O)cc1 | i | i | i | i | i
O=C(OCCN1C(=O)c2cccc3c(N4CCOCC4)ccc(c23)C1=O)c1ccccc1Cl | i | i | -8.2* | i | i
CCN(CC)c1ccc(/C=C2\C(=N)N3N=C(CC(=O)N4CCOCC4)SC3=NC2=O)cc1 | i | i | i | i | 28*
Cc1nc2c(=O)n(-c3ccc(F)c(Cl)c3)nc(C)c2s1 | i | i | i | i | i
O=c1c(C(c2ccccc2)c2c(O)sc3ccccc3c2=O)c(O)sc2ccccc12 | i | i | i | -4.6* | i
O=C(c1nn(Cc2ccccc2)c(=O)c2ccccc12)N1CCc2ccccc2C1 | i | i | -8.5* | i | i
CC1(C)CC(=O)C(Sc2ccccc2)=C(O)C1 | i | i | i | i | i
CCOC(=O)CN1C(=O)C(O)(c2c(C)[nH]c3ccccc23)c2ccccc21 (configuration not stated) | i | i | i | i | i
CC(OC(=O)CCN1C(=O)C2CC=CCC2C1=O)C(=O)Nc1cccc(C#N)c1 (configuration not stated) | i | i | i | i | i
O=C1Cc2ccccc2N1c1ccccc1 | i | i | i | i | i
CC(C)(C)C(=O)c1sc2nc(-c3cccs3)cc(C(F)(F)F)c2c1N | i | i | -9.7* | i | i
CC(NC(=O)c1sc2cc([N+](=O)[O-])ccc2c1Cl)C(C)(C)C (configuration not stated) | i | 6.9* | i | i | i
CC12COC3(C(=O)Nc4ccc([N+](=O)[O-])cc4)CC1CCC32C (configuration not stated) | i | 8.4* | i | i | i
O=C(N/N=C/c1ccccn1)c1cccc(S(=O)(=O)Nc2ccccc2Cl)c1 | i | 16* | i | i | i
COc1ccc(/C=c2\s/c(=C/C(=O)c3ccc(C)cc3)[nH]c2=O)cc1OC | i | i | i | i | 29*
CC(=O)Oc1c(Cl)cc(Cl)cc1/C=C/c1ccc2ccccc2n1 | i | i | i | -8.3* | i
COc1ccc(-c2cc(=O)c3c(O)c(OC)c(O)cc3o2)cc1 | i | i | i | i | i
